Here are results for 17 compounds from ChEMBL document CHEMBL1145790, “Optimization of a tertiary alcohol series of phosphodiesterase-4 (PDE4) inhibitors: structure-activity relationship related to PDE4 inhibition and human ether-a-go-go related gene potassium channel binding affinity” (J Med Chem, 2003).

The target in assay [1] is 3',5'-cyclic-AMP phosphodiesterase 4A (Homo sapiens, UniProt P27815). Put plainly: In vitro inhibitory activity was determined against human Phosphodiesterase 4 isoform using a construct representing the common region of spliced variants expressed as a GST-fusion protein in Sf 9 cells. Format: cell-based. In outline:
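Human PDE4A, common-region construct of spliced variants expressed as GST-fusion in Sf9 cells; values mean ± SEM with n reported.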

Assay [2] deals with Voltage-gated inwardly rectifying potassium channel KCNH2 (Homo sapiens, UniProt Q12809).
The nature of assay [3]: In vitro inhibition of […] induced TNF-alpha production in human whole blood (HWB). The format is functional, tissue-based.
The subject of assay [4] is Canis familiaris. In words: Change in QTc were measured at 15 and 30 min after dosing of bolus at 10 mg/kg in dogs. The format is functional, Canis lupus familiaris. Put shortly: (§1)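 Chloralose-anesthetized mongrel dogs (n = 2 or 3) given iv bolus over 2–5 min as solution in 60–80% PEG-200. QTc recorded at 15 and 30 min postdose as percent change from baseline per dog; values averaged, ΔQTc taken as maximal mean percent change (range given).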

In assay [5] the test system is Canis familiaris. Put plainly: Range of plasma concentration measured between 2 and 30 min in dogs after intravenous bolus dosing at 10 mg/kg. The format is functional, organism-based. Also on record: dose 10 mg/kg. Conditions: Canis lupus familiaris. Put shortly: (§2)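 Anesthetized mongrel dogs, iv bolus (2–5 min) in 60–80% PEG-200; plasma drug levels measured by HPLC between 2 and 30 min after dosing, reported as range (±0.2 µM); data from n ≥ 2 dogs.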

A short description of assay [6]: Ratio of lowest plasma concentration to measured over 30 min interval to 50% inhibition of LPS-induced TNF alpha production in human whole blood. The format is functional.
Assay [7] can be described thus: In vitro inhibitory activity was determined against human whole blood. The format is functional.
Assay [8] has as its system Canis familiaris. In words: Range of plasma concentration measured between 2 and 30 min in dogs after intravenous bolus dosing at 3 mg/kg. To be noted: Canis lupus familiaris. The arrangement: dose 3 mg/kg. Format: functional, organism-based. In outline:
as §2

Assay [9] relates to Canis familiaris. In words: Change in QTc were measured at 15 and 30 min after dosing of bolus at 3 mg/kg in dogs. The format is functional, Canis lupus familiaris. Put shortly: as §1

Voltage-gated inwardly rectifying potassium channel KCNH2, sequence (Q12809 whole entry): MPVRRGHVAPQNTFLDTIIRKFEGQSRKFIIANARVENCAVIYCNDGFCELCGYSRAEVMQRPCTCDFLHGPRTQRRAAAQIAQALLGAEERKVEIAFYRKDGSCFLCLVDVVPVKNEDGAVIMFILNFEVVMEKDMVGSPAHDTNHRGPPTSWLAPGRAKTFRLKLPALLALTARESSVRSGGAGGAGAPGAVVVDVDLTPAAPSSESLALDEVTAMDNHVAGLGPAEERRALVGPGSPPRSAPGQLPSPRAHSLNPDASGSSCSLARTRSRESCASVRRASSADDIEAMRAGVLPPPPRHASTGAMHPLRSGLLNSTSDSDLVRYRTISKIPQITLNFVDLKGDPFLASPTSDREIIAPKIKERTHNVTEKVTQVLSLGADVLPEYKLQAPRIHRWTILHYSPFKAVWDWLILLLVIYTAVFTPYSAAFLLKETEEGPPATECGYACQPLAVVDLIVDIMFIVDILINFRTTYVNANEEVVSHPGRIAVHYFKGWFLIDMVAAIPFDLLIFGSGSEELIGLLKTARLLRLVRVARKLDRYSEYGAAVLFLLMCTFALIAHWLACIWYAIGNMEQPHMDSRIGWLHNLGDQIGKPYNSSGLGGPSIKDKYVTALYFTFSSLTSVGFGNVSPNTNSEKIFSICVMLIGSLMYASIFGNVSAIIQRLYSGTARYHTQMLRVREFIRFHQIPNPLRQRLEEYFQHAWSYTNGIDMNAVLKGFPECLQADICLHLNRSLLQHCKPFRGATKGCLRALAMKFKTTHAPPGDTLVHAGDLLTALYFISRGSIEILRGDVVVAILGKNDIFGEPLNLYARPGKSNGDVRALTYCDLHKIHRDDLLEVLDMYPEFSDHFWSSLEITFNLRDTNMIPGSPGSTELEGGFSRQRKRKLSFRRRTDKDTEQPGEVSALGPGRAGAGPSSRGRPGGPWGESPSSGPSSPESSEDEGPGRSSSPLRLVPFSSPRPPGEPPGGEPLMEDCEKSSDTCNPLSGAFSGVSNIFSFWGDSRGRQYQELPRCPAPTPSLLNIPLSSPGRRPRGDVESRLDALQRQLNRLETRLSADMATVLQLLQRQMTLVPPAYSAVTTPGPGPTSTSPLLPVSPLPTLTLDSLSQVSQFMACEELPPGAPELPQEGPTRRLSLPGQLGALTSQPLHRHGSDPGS
3',5'-cyclic-AMP phosphodiesterase 4A, sequence (P27815 whole entry, looked up, stated change not applied, the tested form may be a part, canonical isoform): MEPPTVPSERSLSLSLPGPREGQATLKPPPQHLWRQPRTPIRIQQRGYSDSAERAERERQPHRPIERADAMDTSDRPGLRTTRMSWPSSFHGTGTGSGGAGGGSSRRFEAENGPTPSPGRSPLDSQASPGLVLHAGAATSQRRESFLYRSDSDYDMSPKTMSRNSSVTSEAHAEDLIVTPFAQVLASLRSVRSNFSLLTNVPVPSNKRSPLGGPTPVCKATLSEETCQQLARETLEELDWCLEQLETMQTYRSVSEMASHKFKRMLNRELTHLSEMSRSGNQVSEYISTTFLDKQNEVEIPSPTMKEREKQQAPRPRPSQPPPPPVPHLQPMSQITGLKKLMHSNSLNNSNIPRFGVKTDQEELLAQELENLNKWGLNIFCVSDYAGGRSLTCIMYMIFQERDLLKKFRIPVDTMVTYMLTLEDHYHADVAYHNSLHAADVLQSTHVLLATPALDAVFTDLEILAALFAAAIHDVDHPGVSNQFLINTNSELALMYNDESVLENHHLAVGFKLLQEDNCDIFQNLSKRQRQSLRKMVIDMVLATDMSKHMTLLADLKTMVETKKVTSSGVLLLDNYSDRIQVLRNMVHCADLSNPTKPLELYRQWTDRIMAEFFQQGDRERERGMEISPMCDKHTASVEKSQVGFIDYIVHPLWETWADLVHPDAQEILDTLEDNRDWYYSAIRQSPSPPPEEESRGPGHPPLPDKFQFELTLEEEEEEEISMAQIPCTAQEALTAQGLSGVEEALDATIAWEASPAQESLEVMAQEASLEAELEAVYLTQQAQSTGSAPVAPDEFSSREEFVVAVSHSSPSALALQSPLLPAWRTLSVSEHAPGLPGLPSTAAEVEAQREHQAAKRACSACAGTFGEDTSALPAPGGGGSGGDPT

Regarding `[O-][n+]1cccc(C[C@H](c2ccc(OC(F)F)c(OC3CC3)c2)c2cnc(C(O)(C(F)(F)F)C(F)(F)F)s2)c1`, the IC50 is 0.048 µM in [1] and 2.64 µM in assay [3] (Homo sapiens, Blood). The same compound returned a Ki in [2] of 39 µM.

For the compound `CC(C)(O)c1ccc(C(Cc2cc[n+]([O-])cc2)c2ccc(OC(F)F)c(OC3CCC3)c2)cc1` (racemic), the IC50 in assay [1] is 0.0016 µM; in [3] (Homo sapiens, Blood), 0.26 µM. In addition, the Ki in assay [2] worked out at 22.4 µM.

`CC(C)(O)c1ccc(C(Cc2ccc[n+]([O-])c2)c2ccc(OC(F)F)c(OC3CC3)c2)cn1` (single isomer, unassigned; (+)2d): the IC50 was 0.0021 µM in assay [1] and 0.2 µM in [3]. The affinity in assay [2], expressed as Ki, was 42.2 µM.

On to `CC(C)(O)c1ncc(C(Cc2cc[n+]([O-])cc2)c2ccc(OC(F)F)c(OC3CCC3)c2)s1` (stereo unspecified), for which, in the assay on Canis familiaris [4], the Change is reported as 2.9%. Also, the IC50 is 0.0005 µM in assay [1]; 0.09 µM in assay [3] (Homo sapiens, Blood); 0.1 µM in assay [7]. Also, the affinity in [2] corresponds to a Ki of 58.4 µM. In the assay with Canis familiaris [5], this compound showed a Plasma concentration of 10 µM. Moreover, the “Ratio plasma concentration/IC50” value in assay [6] is reported as 40.

Turning to `CC(C)(O)c1ccc(C(Cc2cc[n+]([O-])cc2)c2ccc(OC(F)F)c(OC(F)F)c2)cn1` (single isomer, unassigned; (-)), the half-maximal inhibitory concentration (IC50) amounted to 0.035 µM in assay [1] and 0.64 µM in assay [3]. This compound also yielded a Ki in assay [2] of 22.7 µM.

Regarding `CC(C)(O)c1ccc(C(Cc2cc[n+]([O-])cc2)c2ccc(OC(F)F)c(OC3CC3)c2)cn1` (single isomer, unassigned; (-)), the values for the half-inhibitory concentration (IC50) in assay [1] and in [3] were 0.055 µM and 3.52 µM, respectively.

With `[O-][n+]1ccc(CC(c2ccc(OC(F)F)c(OC3CC3)c2)c2cnc(C(O)(C(F)(F)F)C(F)(F)F)s2)cc1` (racemic), the IC50 in assay [1] is 0.0004 µM; in assay [3] (Homo sapiens, Blood) it was 0.02 µM.

In [3] (Homo sapiens, Blood), `CC(C)(O)c1ccc(C(CC2=CCC(=O)N=C2)c2ccc(OC(F)F)c(OC3CC3)c2)cn1` (single isomer, unassigned; (+)) returned an IC50 of 0.06 µM. This lies in the double-digit nanomolar range.

For the compound `COc1ccc([C@H](Cc2ccncc2)c2ccccc2)cc1OC1CCCC1` [CDP840], the IC50 in [1] was 0.0043 µM; in [3] (Homo sapiens, Blood) it was 16.2 µM.

Take `O=c1[nH]c2c(O)ccc(CCNCCS(=O)(=O)CCCOCCc3ccccc3)c2s1` [SIBENADET]: the IC50 in assay [1] worked out at 0.038 µM; in assay [3] (Homo sapiens, Blood), 18 µM.

Take `CC(C)(O)c1ccc(C(Cc2cc[n+]([O-])cc2)c2ccc(OC(F)F)c(OC(F)F)c2)cn1` (stereo in doubt; 2a(+)): the results for the IC50 in [1] and in assay [3] were 0.52 µM and 9.01 µM, respectively. This compound displayed an inhibition constant Ki in [2] of 25.4 µM.

For `[O-][n+]1ccc(CC(c2ccc(OC(F)F)c(OC3CCC3)c2)c2cnc(C(O)(C(F)(F)F)C(F)(F)F)s2)cc1` (racemic), the IC50 came to 0.0008 µM in [1] and 0.02 µM in [3] (Homo sapiens, Blood). Besides, in [2], the Ki amounted to 38.1 µM.

In the case of `CC(C)(O)c1ccc(C(Cc2cc[n+]([O-])cc2)c2ccc(OC(F)F)c(OC3CC3)c2)cn1` (single isomer, unassigned; (+)), the IC50 was determined as 0.0012 µM in [1] and 0.06 µM in assay [3].

`CC(C)(O)c1ccc(C(Cc2ccc[n+]([O-])c2)c2ccc(OC(F)F)c(OC3CC3)c2)cn1` (single isomer, unassigned; (-)2d): the IC50 in assay [1] stood at 0.334 µM; in assay [3] it was 17.9 µM. In addition, in assay [2], the affinity corresponds to a Ki of 44.7 µM.

As for `CC(C)(O)c1ccc(C(Cc2cc[n+]([O-])cc2)c2ccc(OC(F)F)c(OC3CCC3)c2)cn1` (stereo unspecified), the IC50 in assay [1] is 0.001 µM; in assay [3] (Homo sapiens, Blood) it was 0.12 µM. In assay [2], the Ki turned out to be 25 µM.

Regarding `CC(O)(c1ccccc1)c1ccc(C(Cc2cc[n+]([O-])cc2)c2ccc(OC(F)F)c(OC(F)F)c2)cn1` (stereo unspecified), the IC50 stood at 0.0021 µM in assay [1]; 0.16 µM in [3] (Homo sapiens, Blood); 0.16 µM in [7]. In assay [2], this compound yielded an inhibitory constant (Ki) of 1.18 µM. For the same compound, the Plasma concentration in the assay with Canis familiaris [8] turned out to be 5 µM. The same compound yielded a Change in the assay on Canis familiaris [9] of 8.9%. In assay [6], the “Ratio plasma concentration/IC50” value was found to be 12.5.

Turning to `[O-][n+]1cccc(C[C@@H](c2ccc(OC(F)F)c(OC3CC3)c2)c2cnc(C(O)(C(F)(F)F)C(F)(F)F)s2)c1`, in the assay with Canis familiaris [4], the Change was 3%. Besides, the IC50 was 0.0005 µM in [1]; 0.09 µM in assay [3] (Homo sapiens, Blood); 0.09 µM in assay [7]. In [2], this compound showed a Ki of 61.4 µM. This compound also gave a Plasma concentration in the assay on Canis familiaris [5] of 25 µM. The “Ratio plasma concentration/IC50” value in [6] is on record as 211.
